Test results as given in ChEMBL document CHEMBL4406821, “Novel dual inhibitors targeting CDK4 and VEGFR2 synergistically suppressed cancer progression and angiogenesis” (Eur J Med Chem, 2019).
The source made the active and inactive calls. The rule behind the calls is not given here.

How the values were obtained:
[1] = biological target: Tyrosine-protein kinase HCK (Homo sapiens) (UniProt P08631); experiment: Inhibition of recombinant human HCK (230 to 497 residues) at 1 uM using GGMEDIYFEFMGGKKK as substrate incubated for 40 mins in presence of [gamma-33P]-ATP by scintillation counting method relative to control
Tyrosine-protein kinase HCK (Homo sapiens), sequence (P08631 2-526 limits assumed): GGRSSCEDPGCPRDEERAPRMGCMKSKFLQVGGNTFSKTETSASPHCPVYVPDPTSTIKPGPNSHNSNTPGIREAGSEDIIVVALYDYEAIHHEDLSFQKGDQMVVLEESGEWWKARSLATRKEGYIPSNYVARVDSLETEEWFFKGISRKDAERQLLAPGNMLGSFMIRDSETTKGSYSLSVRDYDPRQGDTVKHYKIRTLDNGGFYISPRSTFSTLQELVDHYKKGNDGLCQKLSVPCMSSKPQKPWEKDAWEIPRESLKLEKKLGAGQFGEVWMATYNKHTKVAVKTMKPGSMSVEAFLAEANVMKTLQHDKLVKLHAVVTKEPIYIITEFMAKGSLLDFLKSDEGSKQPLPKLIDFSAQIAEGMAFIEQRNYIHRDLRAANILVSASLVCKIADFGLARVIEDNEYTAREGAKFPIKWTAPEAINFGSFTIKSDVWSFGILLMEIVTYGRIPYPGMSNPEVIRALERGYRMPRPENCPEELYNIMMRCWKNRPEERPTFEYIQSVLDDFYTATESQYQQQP

[2] = Toxicity in NOD/SCID BALB/c mouse xenografted with human SiHa cells assessed as toxic effects in liver at 40 mg/kg, po administered for 48 hrs by hematoxylin and eosin staining method; format: organism-based; settings: in vivo
[3] = biological target: 5'-AMP-activated protein kinase catalytic subunit alpha-2 (Homo sapiens) (UniProt P54646); experiment: Inhibition of recombinant full length human AMPKalpha2 at 1 uM using AMARAASAAALAR as substrate incubated for 40 mins in presence of [gamma-33P]-ATP by scintillation counting method relative to control
5'-AMP-activated protein kinase catalytic subunit alpha-2 (Homo sapiens), sequence (P54646 whole entry, looked up): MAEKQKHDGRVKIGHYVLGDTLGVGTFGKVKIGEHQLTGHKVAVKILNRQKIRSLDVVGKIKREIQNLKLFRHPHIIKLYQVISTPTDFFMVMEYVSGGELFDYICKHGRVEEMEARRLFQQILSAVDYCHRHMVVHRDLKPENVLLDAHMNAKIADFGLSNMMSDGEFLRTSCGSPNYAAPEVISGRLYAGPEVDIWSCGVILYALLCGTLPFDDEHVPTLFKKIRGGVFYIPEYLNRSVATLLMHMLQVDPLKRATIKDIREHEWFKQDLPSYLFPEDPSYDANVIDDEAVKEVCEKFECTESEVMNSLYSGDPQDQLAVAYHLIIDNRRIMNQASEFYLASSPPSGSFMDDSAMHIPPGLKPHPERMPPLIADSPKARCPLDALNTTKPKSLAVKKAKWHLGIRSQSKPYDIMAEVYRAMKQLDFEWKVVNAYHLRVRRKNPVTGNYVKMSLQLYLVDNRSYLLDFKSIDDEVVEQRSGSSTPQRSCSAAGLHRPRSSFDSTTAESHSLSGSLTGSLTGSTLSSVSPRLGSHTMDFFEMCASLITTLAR
Summary of the method: (§1)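 Kinase panel profiling at 1 μM performed by Eurofins KinaseProfiler; percent inhibition reported as mean of two independent experiments.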

[4] = AUC (0 to t) in Sprague-Dawley rat at 10 mg/kg, po by HPLC-MS analysis; format: ADME, organism-based; settings: in vivo
Summary of the method: (§2)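 Rats fitted with jugular vein catheters for serial blood sampling. Compound dissolved in saline with 5% (v/v) DMSO and given as a single 10 mg/kg dose iv or po after an overnight fast, n = 5 per group. Plasma isolated at once and measured by HPLC with tandem MS detection. Parameters derived by noncompartmental fitting.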

[5] = biological target: G protein-coupled receptor kinase 3 (Homo sapiens) (UniProt P35626); experiment: Inhibition of recombinant human full length GRK3 at 1 uM using casein as substrate incubated for 40 mins in presence of [gamma-33P]-ATP by scintillation counting method relative to control
[6] = biological target: Angiopoietin-1 receptor (Homo sapiens) (UniProt Q02763); experiment: Inhibition of recombinant human TIE2 (771 to end residues) at 1 uM using EFPIYDFLPAKKK as substrate incubated for 40 mins in presence of [gamma-33P]-ATP by scintillation counting method relative to control
Angiopoietin-1 receptor (Homo sapiens), sequence (Q02763 whole entry): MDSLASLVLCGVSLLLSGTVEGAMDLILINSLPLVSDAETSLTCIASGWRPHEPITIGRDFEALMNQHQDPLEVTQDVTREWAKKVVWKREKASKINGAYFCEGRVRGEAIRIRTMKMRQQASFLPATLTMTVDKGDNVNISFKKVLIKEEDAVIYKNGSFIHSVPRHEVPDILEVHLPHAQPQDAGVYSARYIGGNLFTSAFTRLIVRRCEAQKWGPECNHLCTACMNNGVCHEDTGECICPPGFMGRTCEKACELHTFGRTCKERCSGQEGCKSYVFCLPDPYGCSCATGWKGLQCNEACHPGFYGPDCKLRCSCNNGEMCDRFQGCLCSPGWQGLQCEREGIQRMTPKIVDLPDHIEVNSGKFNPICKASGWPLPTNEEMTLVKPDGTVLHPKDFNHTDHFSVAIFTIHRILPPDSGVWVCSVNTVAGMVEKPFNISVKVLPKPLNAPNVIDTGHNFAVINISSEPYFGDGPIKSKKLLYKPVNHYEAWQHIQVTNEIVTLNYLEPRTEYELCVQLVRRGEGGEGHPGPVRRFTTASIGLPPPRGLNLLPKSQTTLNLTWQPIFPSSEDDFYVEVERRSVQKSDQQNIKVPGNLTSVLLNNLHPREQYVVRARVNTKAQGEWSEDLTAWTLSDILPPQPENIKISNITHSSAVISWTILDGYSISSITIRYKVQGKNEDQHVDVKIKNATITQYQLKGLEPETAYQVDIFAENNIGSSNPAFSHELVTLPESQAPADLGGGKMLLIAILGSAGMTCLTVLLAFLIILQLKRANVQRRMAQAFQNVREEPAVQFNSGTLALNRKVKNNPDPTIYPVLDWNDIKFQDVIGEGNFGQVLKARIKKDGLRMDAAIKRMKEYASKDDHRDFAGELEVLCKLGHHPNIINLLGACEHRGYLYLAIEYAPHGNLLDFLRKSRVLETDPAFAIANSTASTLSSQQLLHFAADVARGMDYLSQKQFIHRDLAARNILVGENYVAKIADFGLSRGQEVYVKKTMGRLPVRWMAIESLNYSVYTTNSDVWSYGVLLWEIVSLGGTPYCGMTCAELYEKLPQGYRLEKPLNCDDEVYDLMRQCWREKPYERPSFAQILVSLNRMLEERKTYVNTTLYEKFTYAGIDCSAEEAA

[7] = biological target: Protein kinase C gamma type (Homo sapiens) (UniProt P05129); experiment: Inhibition of recombinant human full length PKCgamma at 1 uM using histone H1 as substrate incubated for 40 mins in presence of [gamma-33P]-ATP by scintillation counting method relative to control
[8] = biological target: Calcium/calmodulin-dependent protein kinase type IV (Homo sapiens) (UniProt Q16566); experiment: Inhibition of recombinant full length human CAMK4 at 1 uM using calmodulin as substrate incubated for 40 mins in presence of [gamma-33P]-ATP by scintillation counting method relative to control; summary of the method: as §1
Calcium/calmodulin-dependent protein kinase type IV (Homo sapiens), sequence (Q16566 whole entry, the tested form may be a part): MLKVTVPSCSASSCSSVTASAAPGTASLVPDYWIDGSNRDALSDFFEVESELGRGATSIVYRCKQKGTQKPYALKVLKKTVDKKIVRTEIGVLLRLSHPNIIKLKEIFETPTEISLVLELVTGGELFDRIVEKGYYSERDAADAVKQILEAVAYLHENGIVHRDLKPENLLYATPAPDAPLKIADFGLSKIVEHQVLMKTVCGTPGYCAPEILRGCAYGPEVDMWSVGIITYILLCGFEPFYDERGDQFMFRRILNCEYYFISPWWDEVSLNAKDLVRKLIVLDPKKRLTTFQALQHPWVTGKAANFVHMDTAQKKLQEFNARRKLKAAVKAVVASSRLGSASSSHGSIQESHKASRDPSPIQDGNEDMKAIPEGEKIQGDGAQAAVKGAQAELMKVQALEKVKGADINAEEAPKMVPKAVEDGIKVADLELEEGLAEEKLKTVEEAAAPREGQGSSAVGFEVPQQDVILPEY

[9] = biological target: Tau-tubulin kinase 1 (Homo sapiens) (UniProt Q5TCY1); experiment: Inhibition of recombinant human TTBK1 (1 to 479 residues) at 1 uM using casein as substrate incubated for 40 mins in presence of [gamma-33P]-ATP by scintillation counting method relative to control
Summary of the method: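 Tested at a single 1 uM in an outsourced commercial kinase-profiling panel, read as percent inhibition. Each value is the mean of two independent experiments.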

[10] = biological target: Serine/threonine-protein kinase Sgk3 (Homo sapiens) (UniProt Q96BR1); experiment: Inhibition of recombinant human SGK3 (119 to end residues) at 1 uM using GRPRTSSFAEGKK as substrate incubated for 40 mins in presence of [gamma-33P]-ATP by scintillation counting method relative to control
Serine/threonine-protein kinase Sgk3 (Homo sapiens), sequence (Q96BR1 whole entry): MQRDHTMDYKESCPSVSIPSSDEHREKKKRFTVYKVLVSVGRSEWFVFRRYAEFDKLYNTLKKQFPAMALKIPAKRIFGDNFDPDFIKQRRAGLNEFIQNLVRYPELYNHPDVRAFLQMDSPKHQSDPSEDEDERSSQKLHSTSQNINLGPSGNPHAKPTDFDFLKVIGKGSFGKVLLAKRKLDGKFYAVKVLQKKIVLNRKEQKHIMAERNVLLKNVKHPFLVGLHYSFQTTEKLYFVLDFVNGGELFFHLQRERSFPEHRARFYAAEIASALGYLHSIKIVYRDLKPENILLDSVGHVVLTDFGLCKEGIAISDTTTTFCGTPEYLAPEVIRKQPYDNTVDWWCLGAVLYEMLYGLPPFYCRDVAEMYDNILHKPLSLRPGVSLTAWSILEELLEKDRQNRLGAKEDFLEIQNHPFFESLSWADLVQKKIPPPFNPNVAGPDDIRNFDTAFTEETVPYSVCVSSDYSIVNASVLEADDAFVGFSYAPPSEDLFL

[11] = biological target: RAF proto-oncogene serine/threonine-protein kinase (Homo sapiens) (UniProt P04049); experiment: Inhibition of recombinant human cRaf (306 to end residues) at 1 uM using unactive MEK1 as substrate incubated for 40 mins in presence of [gamma-33P]-ATP by scintillation counting method relative to control
[12] = biological target: Casein kinase II subunit alpha (Homo sapiens) (UniProt P68400); experiment: Inhibition of recombinant full length human CK2alpha1 at 1 uM using RRRDDDSDDD as substrate incubated for 40 mins in presence of [gamma-33P]-ATP by scintillation counting method relative to control; summary of the method: as §1
Casein kinase II subunit alpha (Homo sapiens), sequence (P68400 whole entry, looked up): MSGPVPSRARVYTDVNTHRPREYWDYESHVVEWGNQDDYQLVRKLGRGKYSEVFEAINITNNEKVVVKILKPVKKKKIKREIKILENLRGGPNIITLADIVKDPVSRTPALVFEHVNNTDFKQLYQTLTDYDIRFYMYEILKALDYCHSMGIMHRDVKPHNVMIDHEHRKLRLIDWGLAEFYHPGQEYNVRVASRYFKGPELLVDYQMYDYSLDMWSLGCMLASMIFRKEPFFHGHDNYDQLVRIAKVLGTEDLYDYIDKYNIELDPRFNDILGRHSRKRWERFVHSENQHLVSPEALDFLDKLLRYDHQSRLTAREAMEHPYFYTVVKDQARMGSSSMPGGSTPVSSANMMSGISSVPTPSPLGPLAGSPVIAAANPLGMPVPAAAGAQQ

[13] = biological target: Eukaryotic translation initiation factor 2-alpha kinase 3 (Homo sapiens) (UniProt Q9NZJ5); experiment: Inhibition of recombinant human PEK (536 to end residues) at 1 uM using RSRSRSRSRSRSRSR as substrate incubated for 40 mins in presence of [gamma-33P]-ATP by scintillation counting method relative to control
[14] = tested on: SiHa; experiment: Antiproliferative activity against human SiHa cells assessed as reduction in cell viability at 40 to 80 nM incubated for 48 hrs by EdU staining based laser scanning confocal microscopy; format: functional
Summary of the method: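 Cells, 5×10^4, were seeded in 24-well plates and treated for 48 h. They were then labeled using an EdU Apollo 488 imaging kit with Hoechst 33342 nuclear stain and imaged by laser scanning confocal microscopy. Percent EdU-positive cells = EdU-positive/Hoechst-stained × 100%.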

[15] = biological target: Mitogen-activated protein kinase 11 (Homo sapiens) (UniProt Q15759); experiment: Inhibition of recombinant human full length SAPK2b at 1 uM using myelin basic protein as substrate incubated for 40 mins in presence of [gamma-33P]-ATP by scintillation counting method relative to control
Summary of the method: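 Single-point inhibition at 1 uM measured in a commercial kinase profiling panel (KinaseProfiler); each value is the mean of two independent experiments.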

[16] = AUC (0 to t) in Sprague-Dawley rat at 10 mg/kg, iv by HPLC-MS analysis; format: ADME, organism-based; settings: in vivo; summary of the method: as §2
[17] = biological target: RAC-gamma serine/threonine-protein kinase (Homo sapiens) (UniProt Q9Y243); experiment: Inhibition of recombinant human PKBgamma (117 to end residues) at 1 uM using GRPRTSSFAEGKK as substrate incubated for 40 mins in presence of [gamma-33P]-ATP by scintillation counting method relative to control
[18] = tested on: SiHa; experiment: Induction of apoptosis in human SiHa cells assessed as decrease in Rb phosphorylation incubated for 48 hrs by Western blot analysis; format: functional, cell-based
Summary of the method: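 Cancer cells were exposed to graded concentrations for 48 h, washed three times in PBS and lysed in RIPA buffer. Immunoblots were probed with anti-Rb, anti-phospho-Rb, anti-Ki67 and anti-Bcl-2, each at 1:1000. β-actin served as loading control.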

[19] = biological target: Serine/threonine-protein kinase SIK3 (Homo sapiens) (UniProt Q9Y2K2); experiment: Inhibition of recombinant human SIK3 (1 to 307 residues) at 1 uM using KKKVSRSGLYRSPSMPENLNRPR as substrate incubated for 40 mins in presence of [gamma-33P]-ATP by scintillation counting method relative to control
Serine/threonine-protein kinase SIK3 (Homo sapiens), sequence (Q9Y2K2 whole entry, looked up, the tested form may be a part): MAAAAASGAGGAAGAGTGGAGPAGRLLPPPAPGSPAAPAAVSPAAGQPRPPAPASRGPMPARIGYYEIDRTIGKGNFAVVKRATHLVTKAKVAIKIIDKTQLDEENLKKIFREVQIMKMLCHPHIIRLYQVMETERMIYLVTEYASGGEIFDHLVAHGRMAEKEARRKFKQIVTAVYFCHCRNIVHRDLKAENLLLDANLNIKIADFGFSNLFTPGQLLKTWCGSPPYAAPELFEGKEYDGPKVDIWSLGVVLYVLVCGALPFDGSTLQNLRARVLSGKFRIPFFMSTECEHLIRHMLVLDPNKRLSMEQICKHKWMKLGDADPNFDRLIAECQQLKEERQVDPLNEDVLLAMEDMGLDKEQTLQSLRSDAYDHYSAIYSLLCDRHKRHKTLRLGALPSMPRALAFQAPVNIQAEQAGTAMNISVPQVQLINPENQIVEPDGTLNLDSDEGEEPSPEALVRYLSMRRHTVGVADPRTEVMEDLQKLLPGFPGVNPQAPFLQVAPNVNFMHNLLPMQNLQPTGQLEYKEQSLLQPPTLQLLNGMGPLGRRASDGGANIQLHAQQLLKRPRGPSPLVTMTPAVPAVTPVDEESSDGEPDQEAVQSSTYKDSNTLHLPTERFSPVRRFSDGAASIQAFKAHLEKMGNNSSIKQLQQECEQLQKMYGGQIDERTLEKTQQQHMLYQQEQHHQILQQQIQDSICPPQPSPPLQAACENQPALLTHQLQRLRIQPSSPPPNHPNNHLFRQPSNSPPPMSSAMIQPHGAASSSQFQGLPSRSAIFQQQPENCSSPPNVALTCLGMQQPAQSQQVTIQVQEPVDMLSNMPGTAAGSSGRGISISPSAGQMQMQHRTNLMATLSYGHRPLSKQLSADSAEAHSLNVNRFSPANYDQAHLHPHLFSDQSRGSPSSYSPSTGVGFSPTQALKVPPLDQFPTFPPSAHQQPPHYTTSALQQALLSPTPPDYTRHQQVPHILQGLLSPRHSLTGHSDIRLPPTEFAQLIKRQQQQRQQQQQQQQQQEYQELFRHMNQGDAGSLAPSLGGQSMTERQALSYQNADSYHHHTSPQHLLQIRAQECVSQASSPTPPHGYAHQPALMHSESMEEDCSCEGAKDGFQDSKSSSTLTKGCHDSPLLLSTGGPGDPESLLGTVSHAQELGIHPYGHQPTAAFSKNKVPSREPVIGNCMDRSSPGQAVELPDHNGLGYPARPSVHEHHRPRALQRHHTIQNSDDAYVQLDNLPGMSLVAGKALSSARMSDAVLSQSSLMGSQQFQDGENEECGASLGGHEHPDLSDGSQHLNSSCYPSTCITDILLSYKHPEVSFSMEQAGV

[20] = Toxicity in NOD/SCID BALB/c mouse xenografted with human SiHa cells assessed as body weight at 40 mg/kg, po administered for 21 days; format: organism-based; settings: in vivo, 504 h
Summary of the method: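 Female NOD/SCID Balb/c mice, 6–8 weeks, implanted subcutaneously in right flank with 2×10^6 SiHa cells in 100 µL medium. At 100 mm³ tumors, randomized (5 mice/group) to daily oral gavage. Body weight monitored every 3 days; study ended day 21.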

[21] = biological target: Vascular endothelial growth factor receptor 2 (Homo sapiens, UniProt P35968); settings: HUVEC, 40 nM

Cc1ccc(NC(=O)C2(C(=O)Nc3ccc(Nc4ncc(F)c(-c5cc(F)c6nc(C)n(C(C)C)c6c5)n4)cc3)CC2)cc1
inhibition [1]: 66%
Activity [2]: Non-Toxic
inhibition [3]: 77%
AUC(0-t) [4]: 6000 ng·h/mL
inhibition [5]: 10%
inhibition [6]: 23%
inhibition [7]: 23%
inhibition [8]: 6%
inhibition [9]: 0%
inhibition [10]: 11%
inhibition [11]: 31%
inhibition [12]: 36%
inhibition [13]: 2%
inhibition [14]: Active
inhibition [15]: 0%
AUC(0-t) [16]: 10000 ng·h/mL
inhibition [17]: 64%
Activity [18]: Dose-dependent effect
inhibition [19]: 43%

COc1cc2nccc(Oc3ccc(NC(=O)C4(C(=O)Nc5ccc(F)cc5)CC4)cc3)c2cc1OC [CABOZANTINIB]
Activity [20]: Non-Toxic
inhibition [21]: Active
